Measurements pooled from the literature.
Each line is one published result; the experiments were not run side by side.

| SMILES | cell line | test | setting | endpoint | value |
| --- | --- | --- | --- | --- | --- |
| CNc1ncc2c(/C=C/C(=O)N3CCC(OC)CC3)nn(CC(OC)OC)c2n1 | OE33 | cell growth or viability, resazurin | 5 days | EC50 | > 30 µM |
| CC(=O)c1nn(-c2ccccc2Cl)/c(=N/N=C(\C)c2ccc(NC(=O)c3ccccc3)cc2)s1 | HepG2 | cell growth or viability, MTT | 0.625 µM | viability | 5.95% |
| CC(=O)Nc1ccc(Oc2nnc(-c3ccc(Cl)cc3)c3ccccc23)cc1 | HepG2 | cell growth or viability, MTT | 2.5 µM, 24 h | viability | 6.5% |
| C=CC(=O)NC1CCN(c2ncc3ncnc(Nc4ccc(Oc5ccc6c(c5)ncn6C)c(C)c4)c3n2)CC1 | SW 1116 | cell growth or viability |  | EC50 | 0.0152 µM |
| Nc1ncnc2c1c(/C=C/C(=O)N1CCC(c3ccccc3)CC1)nn2CC1CCCC1 | OE33 | cell growth or viability, resazurin | 5 days | EC50 | > 30 µM |
| CC(C)(C)c1cnc(CSc2cnc(NC(=O)C3CCN(CCCCCCCCSc4cccc5c4C(=O)N(C4CCC(=O)NC4=O)C5=O)CC3)s2)o1 (centres unmarked) | HH | cell growth or viability, CCK-8 | 0.15 µM | viability | 16.5% |
| CCOC(=O)c1nn(-c2cccc(Cl)c2)/c(=N/N=C(\C)c2ccc(NC(=O)c3ccc(Cl)cc3)cc2)s1 | HepG2 | cell growth or viability, MTT | 1.25 µM | viability | 2.59% |
| CC(C)(C)c1cnc(CSc2cnc(NC(=O)C3CCN(C(=O)CCCSc4cccc5c4C(=O)N(C4CCC(=O)NC4=O)C5=O)CC3)s2)o1 (centres unmarked) | HH | cell growth or viability, CCK-8 | 1 nM | viability | 98.1% |
| CNc1ncc2c(/C=C/C(=O)N3CCC(OC)CC3)nn(Cc3ccccc3C(F)(F)F)c2n1 | OE33 | cell growth or viability, resazurin | 5 days | EC50 | 11.4 µM |
| O=C(C=Cc1ccccc1)Nc1ccc(Oc2nnc(-c3ccc(Cl)cc3)c3ccccc23)cc1 | HepG2 | cell growth or viability, MTT | 1.25 µM | cell death | 62.6% |
| CNc1ncc2c(/C=C/C(=O)N3CCC(OC)CC3)nn(Cc3ccccc3C)c2n1 | OE33 | cell growth or viability, resazurin | 5 days | EC50 | 7.84 µM |
| O=C(Nc1ccccc1)Nc1ccc(C(F)(F)F)cc1 | LAD2 | degranulation |  | IC50 | 8.31 µM |
| O=C(Nc1ccc(Oc2nnc(-c3ccc(Cl)cc3)c3ccccc23)cc1)c1cccc([N+](=O)[O-])c1 | HepG2 | cell growth or viability, MTT | 5 µM | cell death | 94.8% |
| CNc1ncc2c(/C=C/C(=O)N3CCC(CCO)CC3)nn(CC3CCCC3)c2n1 | OE33 | cell growth or viability, resazurin | 5 days | EC50 | > 30 µM |
| CC(=NNC(=S)Nc1ccccc1)c1ccc(Nc2nnc(-c3ccc(Cl)cc3)c3ccccc23)cc1 | HepG2 | cell growth or viability, MTT | 0.312 µM | cell death | 0.861% |
| CC(C)(C)c1cnc(CSc2cnc(NC(=O)C3CCN(CCCCCCCCSc4cccc5c4CN(C4CCC(=O)NC4=O)C5=O)CC3)s2)o1 (centres unmarked) | HH | cell growth or viability, CCK-8 | 10 nM | viability | 99.7% |
| CC(=NNC(=O)c1cccnc1)c1ccc(Nc2nnc(-c3ccc(Cl)cc3)c3ccccc23)cc1 | HepG2 | cell growth or viability, MTT | 5 µM | cell death | 96.8% |
| Nc1ncnc2c1c(/C=C/C(=O)N1CCOCC1)nn2CC1CCCC1 | OE33 | cell growth or viability, resazurin | 5 days | EC50 | > 30 µM |
| CC(C)(C)c1cnc(CSc2cnc(NC(=O)C3CCN(C(=O)COCCOCCSc4cccc5c4C(=O)N(C4CCC(=O)NC4=O)C5=O)CC3)s2)o1 (centres unmarked) | HH | cell growth or viability, CCK-8 | 1 µM | viability | 7.67% |
| O=C(Nc1ccc(Oc2nnc(-c3ccc(Cl)cc3)c3ccccc23)cc1)c1ccccc1 | HepG2 | cell growth or viability, MTT | 0.312 µM | cell death | 67.5% |
